Laboratory results as given in ChEMBL document CHEMBL3272249, “Esters of N-tert-butylarterenol. Long-acting new bronchodilators with reduced cardiac effects” (J Med Chem, 1976).

Key:
[1] = system: Canis familiaris; assay: Bronchodilator activity in dog assessed as time of inhibition of carbachol or histamine-induced bronchoconstriction at 530 to 1060 mg/kg, it relative to control; format: functional, Canis lupus familiaris; settings: dose mg/kg 530-1060; route endotracheal
Procedure, shortened: (§1)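 Anesthetized dogs with an airway cannula and a nonbreathing valve. Bronchoconstriction was induced by iv carbachol (2–4 μg/kg) or histamine diphosphate (20–50 μg/kg) and read as change in airway pressure by transducer. Each compound was tested against both agonists in different dogs, and the results were combined and averaged. Effect is % inhibition of control constriction, with at least three dogs per dose. Drugs were dissolved fresh in distilled water, diluted in saline and kept on ice.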

[2] = system: Canis familiaris; assay: Bronchodilator activity in dog assessed as degree of inhibition of carbachol or histamine-induced bronchoconstriction at 530 to 1060 mg/kg, it relative to control; format: functional, Canis lupus familiaris; settings: dose mg/kg 530-1060; route endotracheal
Procedure, shortened: (§2)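 Anesthetized dogs, trachea cannulated with a nonbreathing valve. Bronchoconstriction induced by iv carbachol (2–4 μg/kg) or histamine diphosphate (20–50 μg/kg) in separate animals, and airway pressure recorded by transducer. Drug stocks were made fresh in distilled water, diluted in saline and kept on ice. Read-out was percent inhibition of control constriction, averaged over at least three dogs per dose at the higher dose. Carbachol and histamine data were combined.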

[3] = system: Canis familiaris; assay: Cardiotoxicity in spontaneously respiring dog assessed as degree of increase in heart rate at 25 to 50 mg/kg, iv relative to control; format: toxicity, organism-based, Canis lupus familiaris; set-up: dose 25-50 mg/kg, route intravenous; settings: in vivo
Procedure, shortened: (§3)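 Anesthetized, spontaneously respiring dogs. Heart rate was taken from a lead II EKG, and blood pressure from the right femoral artery by transducer. The increase in heart rate (beats/min) was scored on a graded scale with more than 4 dogs per dose, and its duration was recorded. Drugs were dissolved fresh in distilled water, diluted in physiological saline and kept on ice.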

[4] = system: Canis familiaris; assay: Cardiotoxicity in spontaneously respiring dog assessed as degree of increase in heart rate at 520 to 1040 mg/kg, it relative to control; format: toxicity, organism-based, Canis lupus familiaris; set-up: dose 520-1040 mg/kg, route endotracheal; settings: in vivo, inhaled_or_intranasal; procedure, shortened: as §3
[5] = system: Canis familiaris; assay: Cardiotoxicity in spontaneously respiring dog assessed as time of increase in heart rate at 25 to 50 mg/kg, iv relative to control; format: toxicity, organism-based, Canis lupus familiaris; set-up: dose 25-50 mg/kg, route intravenous; settings: in vivo; procedure, shortened: as §3
[6] = system: Canis familiaris; assay: Cardiotoxicity in spontaneously respiring dog assessed as time of increase in heart rate at 520 to 1040 mg/kg, it relative to control; format: toxicity, organism-based, Canis lupus familiaris; set-up: dose 520-1040 mg/kg, route endotracheal; settings: in vivo, inhaled_or_intranasal
Procedure, shortened: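 Anesthetized, spontaneously respiring dogs. Heart rate monitored by lead II EKG, with blood pressure taken from the right femoral artery by pressure transducer and recorded on a polygraph. Drug stocks made fresh in distilled water, diluted in physiological saline and kept on ice. Dosing was iv, id or it as listed. The duration of the heart-rate increase was recorded in h, with more than 4 dogs per dose.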

[7] = system: Canis familiaris; assay: Bronchodilator activity in dog assessed as time of inhibition of carbachol or histamine-induced bronchoconstriction at 25 to 50 mg/kg, iv relative to control; format: functional, Canis lupus familiaris; settings: dose mg/kg 25-50
Procedure, shortened: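 Dog airway model: anesthetized, cannulated via a nonbreathing valve, with airway pressure changes recorded after iv carbachol (2–4 μg/kg) or histamine diphosphate (20–50 μg/kg) challenge, each agonist in different animals. Compounds were given iv, intraduodenally or intratracheally from fresh aqueous stocks diluted in saline. Duration (h) of inhibition of induced bronchoconstriction was followed, and the two agonist datasets were pooled.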

[8] = system: Canis familiaris; assay: Bronchodilator activity in dog assessed as time of inhibition of carbachol or histamine-induced bronchoconstriction at 520 to 1040 mg/kg, it relative to control; format: functional, Canis lupus familiaris; settings: dose mg/kg 520-1040; route endotracheal; procedure, shortened: as §1
[9] = system: Canis familiaris; assay: Bronchodilator activity in dog assessed as degree of inhibition of carbachol or histamine-induced bronchoconstriction at 25 to 50 mg/kg, iv relative to control; format: functional, Canis lupus familiaris; settings: dose mg/kg 25-50; procedure, shortened: as §2
[10] = system: Canis familiaris; assay: Bronchodilator activity in dog assessed as degree of inhibition of carbachol or histamine-induced bronchoconstriction at 520 to 1040 mg/kg, it relative to control; format: functional, Canis lupus familiaris; settings: dose mg/kg 520-1040; route endotracheal; procedure, shortened: as §2

SMILES	Time [1] [h]	inhibition (INH) [2] [%]	Activity [3] [%]	Activity [4] [%]	Time [5] [h]	Time [6] [h]	Time [7] [h]	Time [8] [h]	inhibition (INH) [9] [%]	inhibition (INH) [10] [%]
Cc1ccc(CC(=O)Oc2ccc([C@@H](O)CNC(C)(C)C)cc2OC(=O)Cc2ccc(C)cc2)cc1.Cl	2	40								
CC(=O)Oc1cc([C@@H](O)CNC(C)(C)C)ccc1OC(=O)c1ccc(C)cc1.CS(=O)(=O)O			40	5	< 0.5	< 1	<1	>1	>70	>70
